# Data from ChEMBL document CHEMBL1649446, “Comparative antipneumococcal activities of sulopenem and other drugs” (2009).
# How the values were obtained:
# Type in all cases: functional
# Streptococcus pneumoniae [1] = test: Antimicrobial activity against Streptococcus pneumoniae isolate 3587 by agar dilution method
# Streptococcus pneumoniae [2] = test: Antimicrobial activity against Streptococcus pneumoniae isolate 1055 by agar dilution method
# Streptococcus pneumoniae [3] = test: Antimicrobial activity against Streptococcus pneumoniae isolate 2688 by agar dilution method
# In short: (§1)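 Agar dilution MIC on Mueller-Hinton agar with 5% sheep blood, inocula 10^4 CFU/spot; amoxicillin-clavulanate combined 1:2; S. pneumoniae ATCC 49619 quality control each run.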
# Streptococcus pneumoniae [4] = test: Antimicrobial activity against Streptococcus pneumoniae isolate 37 by agar dilution method; in short: as §1
# Streptococcus pneumoniae [5] = test: Antimicrobial activity against Streptococcus pneumoniae isolate 2880 by agar dilution method; in short: as §1
# Streptococcus pneumoniae [6] = test: Antimicrobial activity against Streptococcus pneumoniae isolate 1384 by agar dilution method; in short: as §1
# Streptococcus pneumoniae [7] = test: Antimicrobial activity against Streptococcus pneumoniae isolate 2874 by agar dilution method; in short: as §1
# Streptococcus pneumoniae [8] = test: Antimicrobial activity against Streptococcus pneumoniae isolate 1394 by agar dilution method
# Streptococcus pneumoniae [9] = test: Antimicrobial activity against Streptococcus pneumoniae isolate 1424 by agar dilution method; in short: as §1
# Streptococcus pneumoniae [10] = test: Antimicrobial activity against Streptococcus pneumoniae isolate 2617 by agar dilution method; in short: as §1
# Streptococcus pneumoniae [11] = test: Antimicrobial activity against Streptococcus pneumoniae isolate 3260 by agar dilution method
# Streptococcus pneumoniae [12] = test: Antimicrobial activity against Streptococcus pneumoniae isolate 3282 by agar dilution method
# Streptococcus pneumoniae [13] = test: Antimicrobial activity against compound-susceptible Streptococcus pneumoniae by agar dilution method; in short: as §1
# Streptococcus pneumoniae [14] = test: Antimicrobial activity against Streptococcus pneumoniae isolate 3346 by agar dilution method
# Streptococcus pneumoniae [15] = test: Antimicrobial activity against Streptococcus pneumoniae isolate 3791 by agar dilution method; in short: as §1
# Streptococcus pneumoniae [16] = test: Antimicrobial activity against Streptococcus pneumoniae isolate 3681 by agar dilution method; in short: as §1
# Streptococcus pneumoniae [17] = test: Antimicrobial activity against Streptococcus pneumoniae isolate 4755 by agar dilution method; in short: as §1
# Streptococcus pneumoniae [18] = test: Antimicrobial activity against Streptococcus pneumoniae isolate 1146 by agar dilution method; in short: as §1
# Streptococcus pneumoniae [19] = test: Antimicrobial activity against Streptococcus pneumoniae isolate 24 by agar dilution method
# Streptococcus pneumoniae [20] = test: Antimicrobial activity against Streptococcus pneumoniae isolate 3455 by agar dilution method
# Streptococcus pneumoniae [21] = test: Antimicrobial activity against Streptococcus pneumoniae isolate 4747 by agar dilution method; in short: as §1
# Streptococcus pneumoniae [22] = test: Antimicrobial activity against Streptococcus pneumoniae isolate 33 by agar dilution method; in short: as §1
# Streptococcus pneumoniae [23] = test: Antimicrobial activity against Streptococcus pneumoniae isolate 3481 by agar dilution method; in short: as §1
# Streptococcus pneumoniae [24] = test: Antimicrobial activity against Streptococcus pneumoniae isolate 1564 by agar dilution method
# Streptococcus pneumoniae [25] = test: Antimicrobial activity against compound-intermediate Streptococcus pneumoniae by agar dilution method; in short: as §1
# Streptococcus pneumoniae [26] = test: Antimicrobial activity against Streptococcus pneumoniae isolate 2686 by agar dilution method; in short: as §1
# Streptococcus pneumoniae [27] = test: Antimicrobial activity against Streptococcus pneumoniae isolate 3458 by agar dilution method
# Streptococcus pneumoniae [28] = test: Antimicrobial activity against compound-resistant Streptococcus pneumoniae by agar dilution method
# In short: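 Agar dilution on Mueller-Hinton agar with 5% sheep blood, inocula 10^4 CFU/spot. Panel of 45 drug-resistant serotype 19A pneumococci, plus 297 clinical strains grouped as penicillin-susceptible, -intermediate or -resistant (some macrolide- or levofloxacin-resistant, with defined mechanisms). Amoxicillin combined with clavulanate 1:2. S. pneumoniae ATCC 49619 quality control included in each run. MIC range, MIC50 and MIC90 reported.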
# Streptococcus pneumoniae [29] = test: Antimicrobial activity against Streptococcus pneumoniae isolate 3275 by agar dilution method; in short: as §1
# Streptococcus pneumoniae [30] = test: Antimicrobial activity against Streptococcus pneumoniae isolate 1397 by agar dilution method; in short: as §1
# Streptococcus pneumoniae [31] = test: Antimicrobial activity against Streptococcus pneumoniae isolate 3374 by agar dilution method; in short: as §1
# Streptococcus pneumoniae [32] = test: Antimicrobial activity against Streptococcus pneumoniae isolate 1147 by agar dilution method; in short: as §1
# Streptococcus pneumoniae [33] = test: Antimicrobial activity against Streptococcus pneumoniae isolate 3412 by agar dilution method; in short: as §1
# Streptococcus pneumoniae [34] = test: Antimicrobial activity against Streptococcus pneumoniae 1 by time-kill analysis
# In short: (§2)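 Time-kill in cation-adjusted Mueller-Hinton broth with 5% lysed horse blood; inocula 5 × 105 to 5 × 10^6 CFU/ml; drugs at MIC, 2× and 4× MIC; 35°C shaking water bath; viable counts at 0, 3, 6, 12 and 24 h. Bactericidal if ≥3 log10 CFU/ml (99.9%) reduction from original inoculum; 90% and 99% killing also scored.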
# Streptococcus pneumoniae [35] = test: Antimicrobial activity against Streptococcus pneumoniae 19A by agar dilution method; in short: as §1
# Streptococcus pneumoniae [36] = test: Antimicrobial activity against Streptococcus pneumoniae 9 by time-kill analysis; in short: as §2
# Streptococcus pneumoniae [37] = test: Antimicrobial activity against Streptococcus pneumoniae isolate 3263 by agar dilution method
# Streptococcus pneumoniae [38] = test: Antimicrobial activity against penicillin-susceptible Streptococcus pneumoniae by agar dilution method
# Streptococcus pneumoniae [39] = test: Antimicrobial activity against Streptococcus pneumoniae 6 by time-kill analysis
# In short: as §2, with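 “12,” for “12 and”, “=” for “if”, “drop” for “reduction”, “90%/99%/99.9%” for “90% and 99%”, “scored per strain.” for “also scored.”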
# Streptococcus pneumoniae [40] = test: Antimicrobial activity against Streptococcus pneumoniae 12 by time-kill analysis
# In short: as §2, with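 “12,” for “12 and”, “=” for “if”, “drop” for “reduction”, “90%/99%/99.9%” for “90% and 99%”, “scored per strain.” for “also scored.”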
# Streptococcus pneumoniae [41] = test: Antimicrobial activity against Streptococcus pneumoniae 7 by time-kill analysis
# In short: as §2, with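 “12,” for “12 and”, “=” for “if”, “drop” for “reduction”, “90%/99%/99.9%” for “90% and 99%”, “scored per strain.” for “also scored.”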
# Streptococcus pneumoniae [42] = test: Antimicrobial activity against Streptococcus pneumoniae 3 by time-kill analysis
# In short: as §2, with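 “12,” for “12 and”, “=” for “if”, “drop” for “reduction”, “90%/99%/99.9%” for “90% and 99%”, “scored per strain.” for “also scored.”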
# Streptococcus pneumoniae [43] = test: Antimicrobial activity against penicillin-intermediate Streptococcus pneumoniae by agar dilution method
# Streptococcus pneumoniae [44] = test: Antimicrobial activity against Streptococcus pneumoniae 5 by time-kill analysis; in short: as §2
# Streptococcus pneumoniae [45] = test: Antimicrobial activity against Streptococcus pneumoniae 8 by time-kill analysis
# In short: as §2, with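 “12,” for “12 and”, “=” for “if”, “drop” for “reduction”, “90%/99%/99.9%” for “90% and 99%”, “scored per strain.” for “also scored.”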
# Streptococcus pneumoniae [46] = test: Antimicrobial activity against Streptococcus pneumoniae 4 by time-kill analysis
# In short: as §2, with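 “12,” for “12 and”, “=” for “if”, “drop” for “reduction”, “90%/99%/99.9%” for “90% and 99%”, “scored per strain.” for “also scored.”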
# Streptococcus pneumoniae [47] = test: Antimicrobial activity against Streptococcus pneumoniae 10 by time-kill analysis
# In short: as §2, with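 “12,” for “12 and”, “=” for “if”, “drop” for “reduction”, “90%/99%/99.9%” for “90% and 99%”, “scored per strain.” for “also scored.”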
# Streptococcus pneumoniae [48] = test: Antimicrobial activity against Streptococcus pneumoniae 11 by time-kill analysis
# In short: as §2, with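 “12,” for “12 and”, “=” for “if”, “drop” for “reduction”, “90%/99%/99.9%” for “90% and 99%”, “scored per strain.” for “also scored.”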
# Streptococcus pneumoniae [49] = test: Antimicrobial activity against penicillin-resistant Streptococcus pneumoniae by agar dilution method; in short: as §1
# Streptococcus pneumoniae [50] = test: Antimicrobial activity against Streptococcus pneumoniae 2 by time-kill analysis
# In short: as §2, with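 “12,” for “12 and”, “=” for “if”, “drop” for “reduction”, “90%/99%/99.9%” for “90% and 99%”, “scored per strain.” for “also scored.”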
smiles,measurement,setting,value
CC1(C)S[C@@H]2[C@H](NC(=O)Cc3ccccc3)C(=O)N2[C@H]1C(=O)O [PENICILLIN G],MIC,Streptococcus pneumoniae [1],2 µg/mL
same,MIC,Streptococcus pneumoniae [2],2 µg/mL
same,MIC,Streptococcus pneumoniae [3],8 µg/mL
same,MIC,Streptococcus pneumoniae [4],4 µg/mL
same,MIC,Streptococcus pneumoniae [5],4 µg/mL
same,MIC,Streptococcus pneumoniae [6],4 µg/mL
same,MIC,Streptococcus pneumoniae [7],8 µg/mL
same,MIC,Streptococcus pneumoniae [8],4 µg/mL
same,MIC,Streptococcus pneumoniae [9],2 µg/mL
same,MIC,Streptococcus pneumoniae [10],1 µg/mL
same,MIC,Streptococcus pneumoniae [11],4 µg/mL
same,MIC,Streptococcus pneumoniae [12],4 µg/mL
same,MIC50,Streptococcus pneumoniae [13],0.03 µg/mL
same,MIC90,Streptococcus pneumoniae [13],0.06 µg/mL
same,MIC,Streptococcus pneumoniae [14],4 µg/mL
same,MIC,Streptococcus pneumoniae [15],2 µg/mL
same,MIC,Streptococcus pneumoniae [16],1 µg/mL
same,MIC,Streptococcus pneumoniae [17],8 µg/mL
same,MIC,Streptococcus pneumoniae [18],4 µg/mL
same,MIC,Streptococcus pneumoniae [19],4 µg/mL
same,MIC,Streptococcus pneumoniae [20],4 µg/mL
same,MIC,Streptococcus pneumoniae [21],4 µg/mL
same,MIC,Streptococcus pneumoniae [22],4 µg/mL
same,MIC,Streptococcus pneumoniae [23],8 µg/mL
same,MIC,Streptococcus pneumoniae [24],16 µg/mL
same,MIC50,Streptococcus pneumoniae [25],0.25 µg/mL
same,MIC90,Streptococcus pneumoniae [25],1 µg/mL
same,MIC,Streptococcus pneumoniae [26],4 µg/mL
same,MIC,Streptococcus pneumoniae [27],4 µg/mL
same,MIC,Streptococcus pneumoniae [28],2 µg/mL
same,MIC50,Streptococcus pneumoniae [28],2 µg/mL
same,MIC90,Streptococcus pneumoniae [28],4 µg/mL
same,MIC,Streptococcus pneumoniae [29],1 µg/mL
same,MIC,Streptococcus pneumoniae [30],2 µg/mL
same,MIC,Streptococcus pneumoniae [31],2 µg/mL
same,MIC,Streptococcus pneumoniae [32],4 µg/mL
same,MIC,Streptococcus pneumoniae [33],2 µg/mL
COCC1=C(C(=O)O)N2C(=O)[C@@H](NC(=O)/C(=N\OC)c3csc(N)n3)[C@H]2SC1 [CEFPODOXIME],MIC,Streptococcus pneumoniae [1],4 µg/mL
same,MIC,Streptococcus pneumoniae [34],0.03 µg/mL
same,MIC50,Streptococcus pneumoniae [35],8 µg/mL
same,MIC90,Streptococcus pneumoniae [35],8 µg/mL
same,MIC,Streptococcus pneumoniae [2],2 µg/mL
same,MIC,Streptococcus pneumoniae [36],0.25 µg/mL
same,MIC,Streptococcus pneumoniae [3],32 µg/mL
same,MIC,Streptococcus pneumoniae [37],4 µg/mL
same,MIC,Streptococcus pneumoniae [38],0.03 µg/mL
same,MIC50,Streptococcus pneumoniae [38],0.03 µg/mL
same,MIC90,Streptococcus pneumoniae [38],0.06 µg/mL
same,MIC,Streptococcus pneumoniae [4],4 µg/mL
same,MIC,Streptococcus pneumoniae [39],0.5 µg/mL
same,MIC,Streptococcus pneumoniae [5],2 µg/mL
same,MIC,Streptococcus pneumoniae [6],4 µg/mL
same,MIC,Streptococcus pneumoniae [7],4 µg/mL
same,MIC,Streptococcus pneumoniae [8],8 µg/mL
same,MIC,Streptococcus pneumoniae [9],4 µg/mL
same,MIC,Streptococcus pneumoniae [10],2 µg/mL
same,MIC,Streptococcus pneumoniae [11],2 µg/mL
same,MIC,Streptococcus pneumoniae [40],2 µg/mL
same,MIC,Streptococcus pneumoniae [41],4 µg/mL
same,MIC,Streptococcus pneumoniae [42],0.5 µg/mL
same,MIC,Streptococcus pneumoniae [12],2 µg/mL
same,MIC50,Streptococcus pneumoniae [43],0.25 µg/mL
same,MIC90,Streptococcus pneumoniae [43],2 µg/mL
same,MIC,Streptococcus pneumoniae [14],4 µg/mL
same,MIC,Streptococcus pneumoniae [15],4 µg/mL
same,MIC,Streptococcus pneumoniae [16],4 µg/mL
same,MIC,Streptococcus pneumoniae [17],4 µg/mL
same,MIC,Streptococcus pneumoniae [18],8 µg/mL
same,MIC,Streptococcus pneumoniae [19],2 µg/mL
same,MIC,Streptococcus pneumoniae [20],4 µg/mL
same,MIC,Streptococcus pneumoniae [21],2 µg/mL
same,MIC,Streptococcus pneumoniae [44],8 µg/mL
same,MIC,Streptococcus pneumoniae [45],4 µg/mL
same,MIC,Streptococcus pneumoniae [22],4 µg/mL
same,MIC,Streptococcus pneumoniae [23],4 µg/mL
same,MIC,Streptococcus pneumoniae [24],32 µg/mL
same,MIC,Streptococcus pneumoniae [26],8 µg/mL
same,MIC,Streptococcus pneumoniae [27],4 µg/mL
same,MIC,Streptococcus pneumoniae [29],1 µg/mL
same,MIC,Streptococcus pneumoniae [30],4 µg/mL
same,MIC,Streptococcus pneumoniae [46],8 µg/mL
same,MIC,Streptococcus pneumoniae [31],4 µg/mL
same,MIC,Streptococcus pneumoniae [47],0.25 µg/mL
same,MIC,Streptococcus pneumoniae [32],8 µg/mL
same,MIC,Streptococcus pneumoniae [48],4 µg/mL
same,MIC50,Streptococcus pneumoniae [49],4 µg/mL
same,MIC90,Streptococcus pneumoniae [49],8 µg/mL
same,MIC,Streptococcus pneumoniae [33],4 µg/mL
same,MIC,Streptococcus pneumoniae [50],0.016 µg/mL
